Data on 14 compounds can be found in ChEMBL document CHEMBL3046444, “Antiproliferative activity and synthesis of 8-prenylnaringenin derivatives by demethylation of 7-O- and 4'-O-substituted isoxanthohumols” (2012).

What all share (assay type): functional
The subject of assay [1] is HT-29. Description: Antiproliferative activity against Homo sapiens (human) HT-29 cells after 72 hr by SRB assay. The note with it: for IC50: HT-29, 72 h, read-out: ID50 (the source's name). A digest of the protocol: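 HT-29 colon adenocarcinoma cells were plated at 10^5/ml in RPMI 1640/Opti-MEM (1:1) with 5% FBS, antibiotics, 1 mM pyruvate and 2 mM glutamine. Test agents (0.1–100 μg/ml, solvent-matched controls) were added after 24 h and left for 72 h. Cells were TCA-fixed and stained 30 min with 0.4% SRB in 1% acetic acid, dye extracted with 10 mM Tris, OD 540 nm. Triplicates, 3–5 experiments; ID50 (μg/ml).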
(Sulforhodamine B stains cellular protein and so reports cell mass.)

Assay [2] concerns MCF7. Description: Antiproliferative activity against Homo sapiens (human) MCF7 cells after 72 hr by SRB assay. As to conditions: for IC50: MCF7, 72 h, read-out: ID50 (the source's name). In outline: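 MCF-7 breast cancer cells at 10^5/ml in Eagle's medium with 10% FBS, antibiotics, 2 mM glutamine, 1.0 mM pyruvate, 1% amino acids and 0.8 mg/l insulin, 37°C, 5% CO2. After 24 h, compounds at 0.1–100 μg/ml (acetone/ethanol controls) were added for 72 h. SRB read-out: cold 50% TCA fixation, 0.4% SRB stain, Tris extraction, 540 nm. Triplicates, repeated 3–5 times; 50% proliferation inhibition dose (ID50, μg/ml).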

For assay [3], the system named is CCRF-CEM. Kind of assay: Antiproliferative activity against Homo sapiens (human) CCRF-CEM cells after 72 hr by MTT assay. As to conditions: for IC50: read-out: ID50 (the source's name). In outline:
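Human leukemia CCRF/CEM cells seeded at 10^5/ml in RPMI 1640 with 10% FBS, penicillin/streptomycin and 2 mM L-glutamine at 37°C, 5% CO2. Compounds were added after 24 h at 0.1–100 μg/ml, with acetone or ethanol vehicle controls, and exposure ran 72 h. MTT was given for 4 h, formazan solubilized in SDS/DMF for 24 h, and read at 570 nm. Triplicates, 3–5 repeats; ID50 in μg/ml vs untreated.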
A general note: Tetrazolium dyes change colour on reduction, which living cells bring about.

SMILES strings stand for the structures. In brackets after ≈: the same amount, converted by molar mass. Activity calls are given as the source filed them. The rule behind the calls is not given here.

Turning to `C=CCOc1ccc(C2CC(=O)c3c(O)cc(OCC=C)c(CC=C(C)C)c3O2)cc1` (configuration not stated), the ID50 entry in assay [1], in assay [2] and in assay [3] was “inactive” each time.

As to `CCCCCCCCCCCCCCCC(=O)Oc1ccc(C2CC(=O)c3c(O)cc(OC(=O)CCCCCCCCCCCCCCC)c(CC=C(C)C)c3O2)cc1` (configuration not stated), the ID50 entry in assay [1], in assay [2] and in assay [3] was “inactive” each time.

For `CCCCCCCCCCCCCCCC(=O)Oc1ccc([C@@H]2CC(=O)c3c(OC)cc(OC(=O)CCCCCCCCCCCCCCC)c(CC=C(C)C)c3O2)cc1`, the ID50 result in assay [1], in assay [2] and in assay [3] was “inactive” in each case.

In the case of `CC(=O)Oc1ccc(C2CC(=O)c3c(O)cc(OC(C)=O)c(CC=C(C)C)c3O2)cc1` (configuration not stated) [7,4'-DI-O-ACETYL-8-PRENYLNARINGENIN], the IC50 in assay [1] worked out at 36.1 µg/mL (≈ 85.1 µM); in assay [2] it was 28 µg/mL (≈ 66 µM); in assay [3] it was 37 µg/mL (≈ 87.2 µM).

Regarding `COc1cc(OC(C)=O)c(CC=C(C)C)c2c1C(=O)C[C@@H](c1ccc(OC(C)=O)cc1)O2` [7,4'-DI-O-ACETYLISOXANTHOHUMOL], the IC50 in assay [1] came out at 32.1 µg/mL (≈ 73.2 µM); in assay [2] it was 16.9 µg/mL (≈ 38.5 µM); in assay [3], 23.3 µg/mL (≈ 53.1 µM).

In the case of `C=CCOc1ccc([C@@H]2CC(=O)c3c(OC)cc(OCC=C)c(CC=C(C)C)c3O2)cc1` [7,4'-DI-O-ALLYLISOXANTHOHUMOL], the figures for the IC50 in assay [1], in assay [2] and in assay [3] were 6.2 µg/mL (≈ 14.3 µM), 5.2 µg/mL (≈ 12 µM) and 2.7 µg/mL (≈ 6.21 µM), respectively.

On to `COc1ccc(C2CC(=O)c3c(O)cc(OC)c(CC=C(C)C)c3O2)cc1` (configuration not stated) [7,4'-DI-O-METHYL-8-PRENYLNARINGENIN], for which the ID50 entry in assay [1] and in assay [3] was “inactive” in each case. In addition, the IC50 in assay [2] came to 36.9 µg/mL (≈ 100 µM).

For the compound `COc1ccc([C@@H]2CC(=O)c3c(OC)cc(OC)c(CC=C(C)C)c3O2)cc1` [7,4'-DI-O-METHYLISOXANTHOHUMOL], the IC50 worked out at 6 µg/mL (≈ 15.7 µM) in assay [1], 6.6 µg/mL (≈ 17.3 µM) in assay [2] and 5 µg/mL (≈ 13.1 µM) in assay [3].

On to `CCCCCOc1ccc([C@@H]2CC(=O)c3c(OC)cc(OCCCCC)c(CC=C(C)C)c3O2)cc1` [7,4'-DI-O-N-PENTYL-8-ISOXANTHOHUMOL], for which the IC50 in assay [1] was determined as 8.2 µg/mL (≈ 16.6 µM); in assay [2], 7.1 µg/mL (≈ 14.4 µM); in assay [3] it was 4.3 µg/mL (≈ 8.69 µM).

With `CCCCCOc1cc(OC)c2c(c1CC=C(C)C)O[C@H](c1ccc(O)cc1)CC2=O` [7-O-N-PENTYLISOXANTHOHUMOL], the IC50 in assay [1] was 6.9 µg/mL (≈ 16.3 µM); in assay [2] it was 8.3 µg/mL (≈ 19.6 µM); in assay [3], 5.4 µg/mL (≈ 12.7 µM).

Take `CCCCCOc1cc(O)c2c(c1CC=C(C)C)OC(c1ccc(O)cc1)CC2=O` (configuration not stated) [7-O-PENTYL-8-PRENYLNARINGENIN]: the IC50 in assay [1] is 10 µg/mL (≈ 24.4 µM); in assay [2] it was 3.9 µg/mL (≈ 9.5 µM); in assay [3], 4.8 µg/mL (≈ 11.7 µM).

As to `COc1cc(O)c(CC=C(C)C)c2c1C(=O)CC(c1ccc(O)cc1)O2` (configuration not stated) [ISOXANTHOHUMOL], the IC50 came out at 32.6 µg/mL (≈ 92 µM) in assay [1], 9.4 µg/mL (≈ 26.5 µM) in assay [2] and 18.2 µg/mL (≈ 51.4 µM) in assay [3].

`CC(C)=CCc1c(O)cc(O)c2c1OC(c1ccc(O)cc1)CC2=O` (configuration not stated) [SOPHORAFLAVANONE B]: the IC50 was 33.2 µg/mL (≈ 97.5 µM) in assay [1], 19.4 µg/mL (≈ 57 µM) in assay [2] and 24.2 µg/mL (≈ 71.1 µM) in assay [3].

Regarding `COc1cc(O)c(CC=C(C)C)c(O)c1C(=O)/C=C/c1ccc(O)cc1` [XANTHOHUMOL], the IC50 in assay [1] is 3.8 µg/mL (≈ 10.7 µM); in assay [2], 4.7 µg/mL (≈ 13.3 µM); in assay [3], 4.1 µg/mL (≈ 11.6 µM).
